# CaV13 ICDI inh = Primary screen for inhibitors of IQ motif and Ca2+-dependent inactivation inhibitor domain binding in CACNA1D, Förster resonance energy transfer in living cells, …. inhibition, % at 12.3 µM. 0.098% of 340,000 active. HEK cells, CFP/YFP FRET ICDI-IQ, plate reader, 10 min; percent FRET-ratio fall versus neutral wells;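 active = mean replicate inhibition of at least 30% and at least 1% of replicates passing that level; inconclusive = only one of the two criteria is met; inactive = neither criterion is met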
# T cruzi repl = blocks replication of Trypanosoma cruzi | T. cruzi beta-gal in NIH3T3, luminescence, 90 h | inhibition, % (test concentration not listed) | 1.4% of 300,000 active | AID 1885;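 active = mean inhibition across valid replicates above about 55%, limit read from the data; inconclusive = mean below that limit but half or more replicates reach it; inactive = mean below it, under half of replicates reach it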;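 note: signal also drops with host cell toxicity which is not excluded here; higher percent means less beta-gal luminescence so fewer parasites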
#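 Assay system: NIH/3T3 fibroblasts plus reporter T. cruzi. Amount: NIH/3T3 cells, 5,000 per well. Buffer or medium: DMEM, 2% fetal bovine serum. Doses: compound pinned at 50 nL/well, DMSO. Schedule: ≥90 h infection period, 3 h prior cell attachment. Signal: luminescent β-galactosidase signal after 60 min lysis. Read-out: parasite load inhibition, %.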
# HSF-1 act = increases HSF-1 driven luciferase reporter signal. NIH3T3-HGL HSF-1 luciferase reporter, MG132, 8 h; 100% = twice DMSO control signal. activation, % at 9 µM. 1.7% of 300,000 active;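 active = mean replicate activation of at least 50% with a set share of replicates each reaching 50%; inconclusive = only one of those two conditions met; inactive = mean below 50% and too few replicates reaching it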
# Glyco luc inh = N-linked glycosylation inhibition | D54 ERlucT glycosylation luciferase reporter, 24 h; percent of 100 nM tunicamycin response | reporter increase, % at 12.5 µM | 0.23% of 360,000 active;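 active = mean luciferase reporter signal, scaled so untreated is 0 and the glycosylation-blocking control 100, at or above a set limit in every replicate; inconclusive = mean reaches the limit but not every replicate does; inactive = mean below the limit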;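 note: luciferase carries N-glycosylation sites so blocking glycosylation raises the light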
# PfHsp90 yeast 2 = inhibits growth of yeast expressing Plasmodium falciparum Hsp90 | S. cerevisiae expressing PfHsp90, BacTiter-Glo ATP, 48 h; yeast lacking PDR1 and PDR3 efflux regulators | inhibition, % at 9.4 µM | AID 504621 | 0.32% of 310,000 active;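 active = every replicate shows inhibition above about 80%, whatever the replicate mean, limit read from the data; inconclusive = mean inhibition reaches the set limit but some replicate falls short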
# PvdQ acylase = blocks Pseudomonas aeruginosa PvdQ acylase activity; 0.063% of 340,000 active; purified PvdQ acylase, fluorescence plate reader; inhibition, % at 10 µM; in the data active = inhibition above about 30%, passing the limit was not always enough; inconclusive = no clear call, values can overlap the other calls
# Hits are given with their value; – = inactive; ? = inconclusive; · = not tested or not shown; + = active, no number. In the library only some 3% were active in any assay of this set; here they are far more common.
SMILES,CaV13 ICDI inh,T cruzi repl,HSF-1 act,Glyco luc inh,PfHsp90 yeast 2,PvdQ acylase
COC(=O)[C@]12C[C@H](CC(=O)NCCCCc3ccccc3)C(=O)N(Cc3ccccc3)C1=C[C@H](C(C)(C)C)O[C@@H]2C,–,·,·,·,·,·
CCOC(=O)Cc1ccc(NCc2ccc(Cl)cc2)cc1,–,55.8,–,–,–,–
Cn1c(CSc2nc3ccccc3n2C)nc2ccccc21,–,–,70,–,–,–
O=C(c1ccc([N+](=O)[O-])o1)N1CCN(c2nc3c(F)cc(F)cc3s2)CC1,–,56,71,–,·,–
O=C(c1ccc(-c2ccccc2)c(F)c1)C1CCCN(CCCn2cccn2)C1 (centres undefined),–,–,–,–,–,–
COC(=O)C1=C(C)N(C)C(=NCc2ccccc2)NC1CCc1ccccc1 (centres undefined),–,·,·,·,·,·
COc1ccc(-n2c(-c3ccccc3)nnc2-c2ccc(Cl)cc2)cc1,–,–,–,–,–,–
Cc1cccc(NC(=O)CSc2nc(N)cc(N)n2)c1,–,–,–,–,–,–
COc1ccc(-n2c(-c3ccc(Cl)cc3)c[n+]3c2CCc2ccccc2-3)cc1,–,74,–,–,–,–
CCC(=O)OCCNc1cc(Sc2nccn2C)c2nonc2c1[N+](=O)[O-],–,55,437,–,–,–
CC(C)Oc1cccc(C(=O)C2CCCN(Cc3ccc(Oc4ncccn4)cc3)C2)c1 (centres undefined),–,66,–,–,–,–
COc1ccc(S(=O)(=O)N/N=c2\oc3c(OC)cccc3cc2S(=O)(=O)c2ccc(C)cc2)cc1OC,–,–,85.8,–,–,–
Cc1cc(=O)c2n(Cc3ccccc3Cl)nc[n+]2[nH]1,–,–,91.3,–,–,–
CCCCCn1c(Sc2nc3ccccc3s2)nc2c1c(=O)[nH]c(=O)n2C,–,–,58,–,–,–
O=[N+]([O-])c1ccc(/C=C2\CCC(C3=CCCC3)=C2N2CCOCC2)cc1,–,–,61,–,–,–
CCc1cc(-c2nnn(-c3cc(C(C)C)ccc3C)c2CC)ccc1-c1cn(CCc2c[nH]c3ccccc23)nn1,–,·,·,–,·,·
NNC(=O)CN1CCN(c2ncc(C(F)(F)F)cc2Cl)CC1,–,–,–,–,–,–
Cn1c(=O)[nH]c(=O)c2c1nc(N1CCN(Cc3ccccc3)CC1)n2CCCc1ccccc1,·,–,–,37,–,–
CCc1ccc2c(c1)C1(C(=O)N2)N2CCCC2C(C(=O)c2ccc3ccccc3c2)C12C(=O)Nc1ccccc12 (centres undefined),–,–,65,–,–,–
C[C@@H]1NS(=O)(=O)c2c(F)cccc2O[C@@H]1c1ccccc1,–,·,·,·,·,·
CCc1noc2cc(-c3ccccc3)n(C)c(=O)c12,–,·,·,·,·,·
CC(=O)NC(c1cccc([N+](=O)[O-])c1)c1ccc2cccnc2c1O (centres undefined),–,–,–,–,–,–
CCc1cc2c(=O)c(-c3ccc4c(c3)OCCO4)coc2cc1OS(C)(=O)=O,–,–,56,–,–,–
COc1ccc(N2CCN(C(=O)[C@H](Cc3c[nH]c4ccccc34)NC(C)=O)CC2)cc1,–,–,62,–,–,–
CCN(CC)c1ccc2cc(C#N)c(=O)oc2c1,+,–,–,–,–,–
CC(C)CCSc1nc2ccccc2[nH]1,–,–,65,–,–,–
Cc1ccc(-c2nc3ccccc3[nH]2)cc1NC(=O)c1ccc2c(c1)OCO2,·,–,87.8,–,–,–
Cc1cccc(S(=O)(=O)NC(=O)C2(C)CCN2C(=O)Cc2cccs2)c1 (centres undefined),–,·,·,–,·,·
COC(=O)C1=C(C)N(Cc2ccc(C(F)(F)F)cc2)C(=NCc2ccc(C(F)(F)F)cc2)NC1c1cccc(C(F)(F)F)c1 (centres undefined),–,·,·,·,·,·

# Source: PubChem
